Data published in PubChem BioAssay AID623921 (The Scripps Research Institute Molecular Screening Center, 2012).
Several values for one entry are separate records, joined by “and”; a condition that tells them apart may be missing. Equal entries are not always repeated. Activity calls are given as the source filed them.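 How the source made its calls: active means remaining nuclease activity at or below 52% of the solvent-only control; inactive means the rest.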

molecular target: RecBCD enzyme subunit RecC (Escherichia coli (strain K12)) + RecBCD enzyme subunit RecB (Escherichia coli (strain K12)) (UniProt P07648+P08394); assay: purified RecBCD nuclease inhibitors, late-stage follow-up, counter-screen for AddAB inhibitor project, biochemical, radioactivity readout, 100 µM single dose (AID 623921); conditions: [3H] dsDNA nuclease, TCA-soluble radioactivity, at 100 µM, active compounds read low
Method in brief: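 System: purified E. coli RecBCD helicase-nuclease enzyme; Input: RecBCD enzyme at 4.5 nM; Compound: single nominal 100 µM compound dose, 5% DMSO final; Incubation: enzyme-compound mix on ice, 20 min reaction at 37 °C; Detection: scintillation counting of acid-soluble tritium after TCA precipitation; Evaluation: nuclease activity % versus DMSO reactions; Replication: triplicate.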

Sequence of RecBCD enzyme subunit RecC (Escherichia coli (strain K12)) + RecBCD enzyme subunit RecB (Escherichia coli (strain K12)) (P07648 whole entry, looked up): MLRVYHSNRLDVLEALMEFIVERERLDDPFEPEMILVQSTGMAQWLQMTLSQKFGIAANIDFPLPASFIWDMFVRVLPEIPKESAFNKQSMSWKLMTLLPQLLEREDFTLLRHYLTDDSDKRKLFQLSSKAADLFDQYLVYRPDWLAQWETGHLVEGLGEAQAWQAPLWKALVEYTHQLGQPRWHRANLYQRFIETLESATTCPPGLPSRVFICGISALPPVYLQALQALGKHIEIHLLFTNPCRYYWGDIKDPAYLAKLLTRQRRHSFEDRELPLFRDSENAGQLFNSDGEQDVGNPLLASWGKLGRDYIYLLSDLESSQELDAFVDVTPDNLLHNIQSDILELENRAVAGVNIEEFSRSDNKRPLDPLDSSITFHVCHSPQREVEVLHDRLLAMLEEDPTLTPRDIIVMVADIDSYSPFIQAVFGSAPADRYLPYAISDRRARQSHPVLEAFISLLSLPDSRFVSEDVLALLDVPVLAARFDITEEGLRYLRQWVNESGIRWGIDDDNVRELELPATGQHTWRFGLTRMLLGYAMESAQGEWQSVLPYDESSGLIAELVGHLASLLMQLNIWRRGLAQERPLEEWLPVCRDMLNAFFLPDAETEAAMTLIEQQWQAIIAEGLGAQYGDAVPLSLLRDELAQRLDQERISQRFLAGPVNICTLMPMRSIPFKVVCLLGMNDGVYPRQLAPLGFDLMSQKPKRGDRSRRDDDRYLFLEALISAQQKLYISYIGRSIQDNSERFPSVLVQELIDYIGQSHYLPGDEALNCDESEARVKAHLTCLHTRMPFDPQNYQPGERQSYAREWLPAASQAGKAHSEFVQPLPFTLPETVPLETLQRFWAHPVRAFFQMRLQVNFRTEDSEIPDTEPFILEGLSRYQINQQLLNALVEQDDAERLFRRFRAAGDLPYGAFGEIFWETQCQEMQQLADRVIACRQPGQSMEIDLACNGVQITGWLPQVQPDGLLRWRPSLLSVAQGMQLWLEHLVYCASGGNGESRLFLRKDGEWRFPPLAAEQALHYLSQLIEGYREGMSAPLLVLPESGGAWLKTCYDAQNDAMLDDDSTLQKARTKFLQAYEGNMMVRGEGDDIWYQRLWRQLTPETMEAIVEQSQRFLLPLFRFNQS
Sequence of RecBCD enzyme subunit RecC (Escherichia coli (strain K12)) + RecBCD enzyme subunit RecB (Escherichia coli (strain K12)) (P08394 whole entry, looked up): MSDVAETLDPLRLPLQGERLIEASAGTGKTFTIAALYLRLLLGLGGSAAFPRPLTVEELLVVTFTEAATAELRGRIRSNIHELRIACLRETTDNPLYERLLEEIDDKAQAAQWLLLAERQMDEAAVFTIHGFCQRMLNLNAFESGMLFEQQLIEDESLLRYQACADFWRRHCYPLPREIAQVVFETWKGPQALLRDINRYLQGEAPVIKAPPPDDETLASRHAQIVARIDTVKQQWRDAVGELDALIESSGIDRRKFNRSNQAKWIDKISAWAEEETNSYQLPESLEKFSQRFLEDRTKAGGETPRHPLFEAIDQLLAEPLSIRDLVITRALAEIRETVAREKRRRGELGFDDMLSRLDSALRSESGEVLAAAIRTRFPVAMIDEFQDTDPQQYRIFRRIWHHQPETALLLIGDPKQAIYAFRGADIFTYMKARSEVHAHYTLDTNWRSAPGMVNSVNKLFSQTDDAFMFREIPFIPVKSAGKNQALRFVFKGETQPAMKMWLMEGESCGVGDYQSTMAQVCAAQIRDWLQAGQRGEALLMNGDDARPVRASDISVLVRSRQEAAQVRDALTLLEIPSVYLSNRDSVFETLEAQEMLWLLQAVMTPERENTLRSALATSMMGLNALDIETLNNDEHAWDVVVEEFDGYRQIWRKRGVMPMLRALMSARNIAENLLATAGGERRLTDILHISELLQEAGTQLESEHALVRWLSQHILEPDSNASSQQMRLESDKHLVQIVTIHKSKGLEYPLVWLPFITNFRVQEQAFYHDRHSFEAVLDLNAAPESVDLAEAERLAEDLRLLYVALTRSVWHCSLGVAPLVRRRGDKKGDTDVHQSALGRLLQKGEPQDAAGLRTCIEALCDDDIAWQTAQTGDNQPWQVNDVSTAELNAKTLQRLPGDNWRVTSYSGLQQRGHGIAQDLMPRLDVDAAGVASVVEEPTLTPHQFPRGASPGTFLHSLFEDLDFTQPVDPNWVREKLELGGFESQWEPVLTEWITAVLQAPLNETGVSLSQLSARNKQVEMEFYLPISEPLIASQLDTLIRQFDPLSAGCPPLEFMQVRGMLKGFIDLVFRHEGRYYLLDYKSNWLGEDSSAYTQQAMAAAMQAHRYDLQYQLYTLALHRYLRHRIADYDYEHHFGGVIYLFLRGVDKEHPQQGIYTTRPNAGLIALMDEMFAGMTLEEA

Row | SMILES | remaining enzyme activity
1 | N#Cc1c(NC(=O)c2cnccn2)sc2c1CCCCCC2 | 71% (inactive)
2 | Cc1sc(NC(=O)c2cnccn2)c(C(=O)OC(C)C)c1-c1ccccc1 | 44%
3 | CCn1cc(C(=O)O)c(=O)c2cnc(N3CCN(C(=S)Nc4ccc(Cl)cc4)CC3)nc21 | -1%
4 | NC(=O)c1c(NC(=O)c2cnccn2)sc2c1CCCC2 | 85% (inactive)
5 | CCn1cc(C(=O)O)c(=O)c2cnc(N3CCN(C(=O)Nc4ccccc4)CC3)nc21 | 83% (inactive)
6 | CCn1cc(C(=O)O)c(=O)c2cnc(N3CCN(C(=S)NC(C)c4ccccc4)CC3)nc21 (stereo not drawn) | 1%
7 | CNC(=O)c1c(NC(=O)c2nc(SCc3ccccc3)ncc2Cl)sc2c1CCCC2 | 26%
8 | N#Cc1c(NC(=O)c2cnccn2)sc2c1CCCC2 | 21% and 30%
9 | N#Cc1c(NC(=O)c2ccco2)sc2c1CCC2 | 41%
10 | Cn1nccc1C(=O)Nc1sc2c(c1C#N)CCCC2 | 71% (inactive)
11 | CCn1cc(C(=O)O)c(=O)c2cnc(N3CCNCC3)nc21 | 110% (inactive)
12 | C=CCNC(=S)N1CCN(c2ncc3c(=O)c(C(=O)O)cn(CC)c3n2)CC1 | 63% (inactive)
13 | CC1(C)Cc2c(sc(NC(=O)c3ccco3)c2C#N)CO1 | 90% (inactive)
14 | N#Cc1c(NC(=O)c2ccccc2)sc2c1CCC2 | 94% (inactive)
15 | CC1CCc2c(sc(NC(=O)c3ccc([N+](=O)[O-])o3)c2C#N)C1 (stereo not drawn) | 110% (inactive)
16 | CCn1cc(C(=O)O)c(=O)c2cnc(N3CCN(C(=S)NC(=O)c4cccnc4)CC3)nc21 | 40%
17 | CCn1cc(C(=O)O)c(=O)c2cnc(N3CCN(C(=S)Nc4ccc5c(c4)OCCO5)CC3)nc21 | 34%

Row | SMILES | remaining enzyme activity
18 | CCn1cc(C(=O)O)c(=O)c2cnc(N3CCN(C(=S)Nc4ccccc4C(F)(F)F)CC3)nc21 | 30%
19 | Cc1sc(NC(=O)c2ccc(Br)o2)c(C#N)c1C | 51%
20 | COC(=O)c1c(-c2cccc(C)c2)csc1NC(=O)c1cnccn1 | 88% (inactive)
21 | CCn1cc(C(=O)O)c(=O)c2cnc(N3CCN(C(=S)Nc4ccccc4OC)CC3)nc21 | 26%
22 | CSc1ncc(Cl)c(C(=O)Nc2sc3c(c2C#N)CCC(C)C3)n1 (stereo not drawn) | 88% (inactive)
23 | CCn1cc(C(=O)O)c(=O)c2cnc(N3CCN(C(=S)NC4CC5CCC4C5)CC3)nc21 (stereo not drawn) | 1%
24 | CCC(C)(C)C1CCc2c(sc(NC(=O)c3cnccn3)c2C#N)C1 (stereo not drawn) | 85% (inactive)
25 | N#Cc1c(NC(=O)C2CC=CCC2C(=O)O)sc2c1CCC2 (stereo not drawn) | 77% (inactive)
26 | CCn1cc(C(=O)O)c(=O)c2cnc(N3CCN(C(=S)Nc4cccc(C(F)(F)F)c4)CC3)nc21 | -2%
27 | CSc1ncc(Cl)c(C(=O)Nc2sc3c(c2C(=O)NC2CCS(=O)(=O)C2)CCC(C)C3)n1 (stereo not drawn) | 76% (inactive)
28 | CCn1cc(C(=O)O)c(=O)c2cc(F)c(N3CCN(C(=S)Nc4ccccc4C(F)(F)F)CC3)cc21 | 45%
29 | CCn1cc(C(=O)O)c(=O)c2cnc(N3CCN(C(=S)NC(=O)c4ccccc4Cl)CC3)nc21 | 58% (inactive)
30 | CCn1cc(C(=O)O)c(=O)c2cc(F)c(N3CCN(C(=S)Nc4cccc(C(F)(F)F)c4)CC3)cc21 | 12%
31 | N#Cc1c(NC(=O)c2ccc(-c3ccccc3[N+](=O)[O-])o2)sc2c1CCCC2 | 120% (inactive)
32 | CCn1cc(C(=O)O)c(=O)c2cnc(N3CCN(C(=S)Nc4ccc5c(c4)OCO5)CC3)nc21 | 4%
33 | COC(=O)c1c(-c2ccccc2)csc1NC(=O)c1cnccn1 | 28%
34 | N#Cc1c(NC(=O)c2cccc(F)c2)sc2c1CCCC2 | 110% (inactive)

More lines, now with the values ahead:

Row | remaining enzyme activity | SMILES
35 | 11% | CCn1cc(C(=O)O)c(=O)c2cnc(N3CCN(C(=S)NC(=O)c4cccc(C)c4)CC3)nc21
36 | 34% | N#Cc1c(NC(=O)c2cc(-c3ccccc3)on2)sc2c1CCCC2
37 | 35% | CCn1cc(C(=O)O)c(=O)c2cnc(N3CCN(C(=S)NC)CC3)nc21
38 | 110% (inactive) | N#Cc1c(NC(=O)c2ccccc2C(=O)O)sc2c1CCCC2
39 | 106% (inactive) | Cc1ccc(C(=O)Nc2sc3c(c2C#N)CCCCC3)o1
40 | 28% | CCn1cc(C(=O)O)c(=O)c2cnc(N3CCN(C(=S)Nc4ccccc4Cl)CC3)nc21
41 | 19% | CCn1cc(C(=O)O)c(=O)c2cnc(N3CCN(C(=S)Nc4ccc(F)cc4)CC3)nc21
42 | 84% (inactive) | Cc1ccc(C(=O)Nc2sc3c(c2C#N)CCC3)o1
43 | 89% (inactive) | CC1CCc2c(sc(NC(=O)c3cccs3)c2C#N)C1 (stereo not drawn)
44 | 23% | CCn1cc(C(=O)O)c(=O)c2cnc(N3CCN(C(=S)Nc4ccccc4)CC3)nc21
45 | 110% (inactive) | CC1CCc2c(sc(NC(=O)c3ccc([N+](=O)[O-])o3)c2N)C1 (stereo not drawn)
46 | 40% | CCn1cc(C(=O)O)c(=O)c2cnc(N3CCN(C(=S)Nc4ccccc4C)CC3)nc21
47 | 78% (inactive) | COC(=O)c1c(NC(=O)c2cnccn2)sc2c1CCCC2
48 | 110% (inactive) | N#Cc1c(NC(=O)c2ccc([N+](=O)[O-])o2)sc2c1CCCC2
49 | 31% | CCn1cc(C(=O)O)c(=O)c2cnc(N3CCN(C(=S)Nc4ccccc4F)CC3)nc21
50 | 83% (inactive) | CC1CCc2c(sc(NC(=O)c3cnccn3)c2C#N)C1 (stereo not drawn)
51 | 7% | CCn1cc(C(=O)O)c(=O)c2cnc(N3CCN(C(=S)NCc4ccccc4)CC3)nc21
52 | 98% (inactive) | Nc1c(NC(=O)c2ccc([N+](=O)[O-])o2)sc2c1CCCC2
53 | 84% (inactive) | CCn1cc(C(=O)O)c(=O)c2cnc(N3CCN(C(=S)NC(=O)c4ccco4)CC3)nc21
